Measurements from ChEMBL document CHEMBL4513216, “Probing the Open Global Health Chemical Diversity Library for Multistage-Active Starting Points for Next-Generation Antimalarials” (ACS Infect Dis, 2020).

Test: Toxicity liver stage against HepG2, at 10uM
Assay type: cell-based
Parameters: test concentration 10 uM, cell line HepG2-A16-CD81EGFP
Conditions: human, HepG2-A16-CD81EGFP cells; read-out: INHIBITION
Procedure, shortened: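 Uninfected HepG2-A16-CD81EGFP cells, 3 × 10^3 per well, 1536-well, plated on prespotted compound at 10 μM final, parasite-free screening media added to match infected plates; puromycin 10 μM positive, DMSO 0.5% negative; run in parallel with 48 h PbLuc assay at 37 °C, 5% CO2; viability by CellTiter-Glo luminescence, normalized to controls.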

Compound	cytotoxicity at 10 µM [%]
CCc1ccc(OCC(O)CN2CCN(CCO)CC2)cc1 (stereo not drawn)	-11.9
NCC(c1cccnc1)N1CCOCC1 (stereo not drawn)	4.32
CNC(=O)c1cc2ccccc2n1C	6.84
CC(C)(C)CN1CC[C@H](c2nnc(Cc3c[nH]c4ccccc34)o2)C1	-3.9
CS(=O)(=O)N1CCN2C(=O)N(C3CCCCC3)C[C@H]2C1	7.77
CN(C)[C@H]1C[C@@H](Cc2cc(-c3ccc(F)cc3)on2)C1(C)C	-12.3
COCC(=O)NC[C@H]1C[C@@H]2CCN1C[C@@H]2CN1CCc2ccccc2C1	-1.33
Cc1ccc(NC(=O)c2ccc(N3CCCCC3)nn2)c(Cl)c1	-10.7
Cc1cc(=O)[nH]c(-n2nc(C)c(CCC(=O)NCC(C)C)c2C)n1	2.28
Cn1cc(C(=O)Nc2ccc(CC(=O)NC3CC3)cc2)nn1	-7.42
CC(C)N1CCc2ncn(C(C)C)c2C1C(=O)N1CCN(C)CC1 (stereo not drawn)	-0.849
CC1N(CC2CC2)C(=O)COC12CCN(C(=O)c1ccno1)CC2 (stereo not drawn)	0.104
O=C(c1ccccc1)N1Cc2nccn2CC(Cn2ncccc2=O)C1 (stereo not drawn)	10.4
CS(=O)(=O)N1CC[C@H]2O[C@H](C(=O)NCc3cccnc3)CC[C@H]21	-7.24
O=C(c1ncccn1)N1C[C@@H]2COC[C@]2(COCc2cccnc2)C1	-1.9
CN(C)CCOCC1CN(C(=O)[C@H]2CCCO2)Cc2ccnn2C1 (stereo partly drawn)	-0.422
CN1CCN(C(=O)COCc2nc(-c3ccncc3)no2)CC1	14.6
Cn1ccc(NC(=O)CN2CCN(C3CCCC3)C(=O)C2)n1	4.31
CN1CCCC(c2nccnc2-c2cccc(Cl)c2)C1 (stereo not drawn)	3.57
CC1CCN(c2nc(O)cc(C3CC(=O)N(C4CCCCC4)C3)n2)CC1 (stereo not drawn)	3.81
Cc1cc(C)nc(N2CCC(Cn3cc(C(N)=O)cn3)CC2)n1	3.65
Cc1nc(C2CCN(S(C)(=O)=O)CC2)nc(N2CCCC2)c1C	4.48

Compound	cytotoxicity at 10 µM [%]
CCN1CCN(c2ncc(-c3cc(C)no3)c(-c3ccco3)n2)CC1	-11
Cc1cc(C)c(CNC(=O)N2CCCN(C(=O)C(C)C)CC2)c(C)c1	12.3
CC(OCC1CC1)C(=O)NCc1cccc(CN2CCCC2=O)c1 (stereo not drawn)	3.05
O=C(C1CCOc2ccccc21)N1CCOc2cccc(F)c21 (stereo not drawn)	4.52
Cc1nc(-c2ccccc2)sc1C(=O)N(C1CC1)C1CC(=O)NC1=O (stereo not drawn)	2.78
CCN(CC)CCn1cc(NC(=O)CNc2ccccc2OC)cn1	6.19
CC(C)(NC(=O)Nc1cnn(CC2CCCO2)c1)c1nccs1 (stereo not drawn)	-2.64
COc1ncc(NCc2cc(C#N)cs2)cc1C(N)=O	3.8
OC1(CNCc2cnc(N3CCOCC3)nc2)CCCCC1	-2.41
COc1ccc(N(CCC(N)=O)C(=O)CSc2ccc(F)c(F)c2)cc1	4.13
Cc1c(C(=O)OCC2CC(=O)N(c3ccccc3)C2)cnn1C(C)C (stereo not drawn)	-3.52
CN1C(=O)c2ccc(NC(=O)CSc3ccc4c(c3)CCC4)cc2C1=O	0.0636
COc1cc(NC(=O)c2cc(Cl)ccc2F)c(C(=O)N(C)C)cc1OC	-2.61
Cc1cc(CNC2CCc3nc(C(C)C)nn3C2)on1 (stereo not drawn)	7.61
Cc1nc(CN2CCC(N(C)Cc3noc(C(C)C)n3)C2)oc1C (stereo not drawn)	4.63
Cc1cccc(OC2CCN(c3nccnc3C#N)CC2)n1	1.1
CCC(NCc1ccccn1)c1ccccc1OCC(=O)NC (stereo not drawn)	11.3
Cc1noc(C)c1CS(=O)(=O)C(C)C(=O)N(C)c1ccccc1 (stereo not drawn)	-1.58
O=C1CN(C(=O)CNC(CC(F)(F)F)c2ccc(F)cc2)CCN1 (stereo not drawn)	10.4
O=C(c1[nH]c2ccc(Cl)cc2c1Cl)N1CCC2(CC1)OCCO2	23.5
CCN(CC)S(=O)(=O)CCNc1ncnc2cc(F)c(F)cc12	25.9
COc1c(CNCCC(=O)Nc2cccc(C)n2)c(C)nn1C	12.6

Compound	cytotoxicity at 10 µM [%]
Cc1cccc(-c2nc(C)nn2CN2CCC3(CC2)OCCO3)c1	-13.8
Cc1cc(NC(=O)Cn2ccccc2=O)n(C)n1	-7.32
Cn1cc(CNCCOc2ccc(F)c(F)c2)c(-c2cccnc2)n1	-2.53
Cc1nc(C(=O)N2CC[C@@]3(C[C@H](NS(C)(=O)=O)CCO3)C2)cs1	-72.9
CC(C)CN1C(=O)CO[C@@H]2CN(C(=O)C3CCOCC3)C[C@H]21	-88.1
CC(C)N1CCO[C@H]2CN(C(=O)c3ccncc3)C[C@H]21	-74.3
Cn1cccc1C(=O)N1CCC2(CC1)CN(c1cncnc1)C(=O)CO2	4.35
COc1cccc(N2CCN(Cc3cc(C)cc(F)c3)CC2=O)c1	25.9
Cc1cnccc1N1CCCN(C(=O)CCn2ccnc2C)CC1	-6.32
CN(C)S(=O)(=O)N1CC[C@]2(O)CCN(c3nc4ccccc4s3)C[C@@H]2C1	-1.82
Cc1oc(-c2cccc(F)c2F)nc1CN(C)CCO	-9.49
Cc1ccc(NC(=O)[C@H]2C[C@H](C(=O)O)CN(CC(C)C)C2)cn1	9.9
Cn1nc(C(C)(C)C)cc1NC(=O)Cn1ccnc1	1.5
Cc1n[nH]c(C)c1CN(C)C(C(=O)O)c1ccc2c(c1)OCO2 (stereo not drawn)	6.86
COc1ccc(NC(=O)CCN2CC=C(c3cnn(C)c3)CC2)c(C)c1	-4.08
O=C(c1ccccc1C1CCNC1)N1CCC(N2CCC(O)CC2)CC1 (stereo not drawn)	-8.3
N#Cc1cccnc1N1CCN(S(=O)(=O)NCc2ccccc2)CC1	6.1
CC(=O)Cc1c(C)nn(-c2cncc(N)c2)c1C	-4.05
N#Cc1cccnc1Oc1cc(F)c(CN2CCCC2)c(Cl)c1	-13.9
Cc1ccc(CN2CCN(c3ccc(F)cn3)CC2=O)cc1C	-4.4
COCc1nc(CN2CCC3(CCCO3)CCC2=O)no1 (stereo not drawn)	-10.3
O=S(=O)(Cc1ccccc1)NCc1ccco1	0.0906

Compound	cytotoxicity at 10 µM [%]
O=C1N(Cc2cccc(F)c2F)CCCC1(O)CNC1CCCC1 (stereo not drawn)	13.8
O=c1oc(-c2ccc(F)cc2)nn1CN1CCSCC1	0.449
Cc1nn(C)c(N(C)C)c1CNCc1ccc2c(c1)OCO2	-2.51
COc1ccc(OCCN2CCC(c3ccnn3CCO)CC2)cc1	-6.9
CC(C(=O)N1CCCN(c2ncccc2C#N)CC1)n1cncn1 (stereo not drawn)	-6.54
CNC(=O)C1CCN(C(=O)NCc2ccc(-c3ccn[nH]3)cc2)CC1	-4.22
Cc1cc(C)cc(C2(C(=O)NCC3CCN(CC(F)(F)F)C3)CC2)c1 (stereo not drawn)	-1.62
c1ccc2c(N3CCCCC3Cn3cccn3)ncnc2c1 (stereo not drawn)	-5.33
Cc1cnn(CC2CN(Cc3nc(C)c(C)o3)CCO2)c1 (stereo not drawn)	-3.88
Cc1cnn(CC2CN(Cc3nc(C4CC4)no3)CCO2)c1 (stereo not drawn)	-4.26
CN1CCCC1CNC(=O)CCCOc1cccc(F)c1 (stereo not drawn)	-9.54
Cc1cc(C)n(CC2CCCN2CCC(=O)Nc2cc(C)on2)n1 (stereo not drawn)	1.44
c1ccc(-n2cc(CNC3CCc4ncnn4C3)cn2)cc1 (stereo not drawn)	-26.6
Cc1cnc(C(=O)NCc2ccnc(N(C)C)c2)cn1	-1.07
CC(C)(C)c1cn2nc(N3CCCC3Cn3cccn3)sc2n1 (stereo not drawn)	-23.8
CCc1nccn1C1CCCN(C(=O)c2ccc(C(=O)NC)nc2)C1 (stereo not drawn)	-6.33
Cc1ccccc1-c1cc(C(=O)NCCN2CCCS2(=O)=O)[nH]n1	-12.9
Cc1nc(CNCc2c(C)nn(C)c2N2CCOCC2)cs1	-7.44
CCC(O)CN1CCN(C(=O)c2cccn2Cc2cccs2)CC1 (stereo not drawn)	-5.74
Cc1nn(C)c(C)c1C(C)NC(=O)Nc1cccnc1N1CCCC1 (stereo not drawn)	-6.88
Cc1noc(C(C)C)c1C(=O)NCCN1CCCCCC1=O	-9.07
CN(C)C1COC2(CCN(Cc3nccs3)CC2)C1 (stereo not drawn)	2.02

Compound	cytotoxicity at 10 µM [%]
Cc1occc1C(=O)N1C[C@@H]2OCCN(c3ncccn3)[C@@H]2C1	7.34
O=C1CC(c2ccncc2)C2(CCN(C(=O)c3cccc(F)c3)CC2)N1 (stereo not drawn)	-74.4
CCN1CCN(C)C2(CCN(Cc3cccc(C)n3)CC2)C1=O	2
CCN1CC[C@@]2(C(=O)N3CCOCC3)CCN(C(=O)CC(C)C)CC[C@@H]12	3.56
O=C1CCC2(CCN(Cc3nccs3)CC2)N1Cc1ccccc1	1.54
CCN1CC[C@@]2(C(=O)N(C)C)CCN(C(=O)Cc3ccccc3)CC[C@@H]12	4.65
CN(C)Cc1cnc2n1CCN(C(=O)Cc1ccsc1)CC2	-3.95
O=C(c1ccc[nH]1)N1CCc2c(COCc3ccncc3)cncc2C1	14.7
CN(C)C(=O)COC[C@@H]1CC[C@H]2[C@H](CCN2c2ccccn2)O1	10
COC[C@H]1CN(CC2CC2)C(=O)[C@@H]2CCN(Cc3ccoc3)CC[C@H]12	-2.05
Cc1ccc(CN2CCOC3(COCCN(C(C)C)C3)C2)s1 (stereo not drawn)	-0.82
O=C(NCc1cn2c(n1)CN(Cc1nccs1)CC2)C1CCC1	4.61
Cn1nc(CN2CCCCC2)c2c1CN(Cc1ccoc1)C2	-0.449
CN(Cc1ccccn1)C(=O)[C@H]1CO[C@H]2CCN(CC3CC3)C[C@H]2C1	-105
c1nc(COCC2CC2)c2n1CCCN(CC1CC1)C2	-4.77
CN(Cc1ccco1)Cc1cnc2n1CCN(c1ccccn1)CC2	-0.48
O=C(Cc1ccccc1)N1Cc2nccn2CC(CN2CCCC2)C1 (stereo not drawn)	-101
Cn1cc(CN2CCCC3(CCN(C(=O)c4ccccn4)C3)C2)cn1 (stereo not drawn)	-66.9
O=C(NC1CC1)[C@H]1C[C@H]2OCC[C@H]2N(Cc2cccc3ccccc23)C1	2.64
CN(C)CCCC(=O)N1C[C@@H]2CC[C@H]1CN(Cc1ccccc1)C2	-5.39
